“Also recorded” adds a separate entry of the source. Where two headings read alike, the source gives them in different places.
What was measured:
Safety and tolerability = assay type: in vivo, human
platelet function [1] = assay: VerifyNow Base channel; assay type: in vivo, human; settings: for Base channel inhibition of platelet function, mean (min-max): 15 minutes post dose
In short: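 STEMI patients received a single subcutaneous dose in the upper arm before pPCI (0.075, 0.090 or 0.110 mg/kg cohorts). Citrated (3.2%) whole blood was drawn pre-dose and at 15–180 min, plus 240 min for cohorts 2–3. It was tested in the VerifyNow P2Y12 cartridge Base channel (20 μM iso-TRAP plus PAR-4 activator) as percent inhibition. Time to 50% return of platelet function was also derived.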

platelet function [2] = settings: Phase 1, sc; cited from earlier work
[3] = Phase 1, healthy subjects and stable CAD patients on aspirin; cited from earlier work
platelet function [4] = assay type: in vivo, human; settings: 15 minutes post dose
In short: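 Patients with STEMI were given one subcutaneous upper-arm injection before pPCI at 0.075, 0.090 or 0.110 mg/kg. Whole blood in 3.2% citrate was sampled pre-dose and at 15, 30, 45, 60, 90, 120 and 180 min, plus 240 min for cohorts 2–3. It was read on the VerifyNow P2Y12 iso-TRAP channel (3-4 μM iso-TRAP) as percent inhibition.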

[5] = Whole blood pharmacokinetics of RUC-4 in STEMI patients; assay type: in vivo, human; settings: for maximum blood concentration (Cmax), mean±SD / tmax, median [min-max]: whole blood
[6] = assay type: in vivo, human
In short: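 STEMI patients in three cohorts received one weight-adjusted subcutaneous injection in the outer upper arm before pPCI, at 0.075, 0.090 or 0.110 mg/kg. Platelet counts were taken pre-dose and at 1, 24 and 72 h post dose. Other blood counts and kidney and liver function analytes were also monitored for tolerability.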

platelet aggregation = settings: cited from earlier work
platelet function [7] = settings: cited from earlier work
platelet function [8] = settings: ref Bentur et al (submitted), cited from earlier work
[9] = even at peak levels of ticagrelor achieved in vivo, ref Bentur et al (submitted)

NCC(=O)Nc1cncc(-c2nn3c(=O)cc(N4CCNCC4)nc3s2)c1 [RUC-4]
Number of patients with AEs with fatal outcome/death (Safety and tolerability; 0.075 mg/kg sc): 0 (0%) n/N (%)
Number of patients with AEs with fatal outcome/death (Safety and tolerability; 0.090 mg/kg sc): 0 (0%) n/N (%)
Number of patients with AEs with fatal outcome/death (Safety and tolerability; 0.110 mg/kg sc): 0 (0%) n/N (%)
AEs of special interest: Injection site bruising (Safety and tolerability; Total, all doses): 11 (41%) n/N (%)
AEs of special interest: Injection site reaction (Safety and tolerability; Total, all doses): 1 (4%) n/N (%)
AEs of special interest: Mild access-site bleeding (Safety and tolerability; Total, all doses): 6 (22%) n/N (%)
AEs of special interest: Severe access-site bleeding (Safety and tolerability; Total, all doses): 2 n/N (%)
Bleeding according to BARC classification: 1 (Safety and tolerability; Total, all doses): 13 n/N (%)
Number of patients with AEs with fatal outcome/death (Safety and tolerability; Total, all doses): 0 (0%) n/N (%)
most common AEs (injection site bruising, access-site haematoma or bruising) rated as grade 1 (Safety and tolerability; safety cohort, all doses): 11/16
bruising at the RUC-4 injection site (Safety and tolerability; safety cohort, all doses, n=27): 41%
vascular access-site haematoma or bruising (Safety and tolerability; safety cohort, all doses, n=27): 30%
Base channel inhibition of platelet function, mean (min-max) (platelet function [1]; 0.075 mg/kg sc): 86.0% (74.2%-97.7%)
Base channel inhibition of platelet function, mean (min-max) (platelet function [1]; 0.090 mg/kg sc): 92.3% (86.8%-97.1%)
Base channel inhibition of platelet function, mean (min-max) (platelet function [1]; 0.110 mg/kg sc): 93.0% (81.9%-98.6%)
inhibition of the Base channel assay, on average (platelet function [1]; within 15 minutes, sc, all cohorts): more than 90%
return of platelet function (platelet function [2]): within two hours
time to high-grade inhibition of platelet function (LTA, 20 μM ADP) (platelet function [2]): ≤ 15 min
dose up to which RUC-4 was well tolerated [3]: up to 0.075 mg/kg
inhibition of platelet function, iso-TRAP assay, mean (min-max) (platelet function [4]; 0.075 mg/kg sc): 77.5% [65.7%-90.6%]
patients with high-grade (≥77%) inhibition of the VerifyNow iso-TRAP assay (platelet function [4]; 0.075 mg/kg sc): 3/8
inhibition of platelet function, iso-TRAP assay, mean (min-max) (platelet function [4]; 0.090 mg/kg sc): 87.5% [73.8%-93.1%]
patients with high-grade (≥77%) inhibition of the VerifyNow iso-TRAP assay (platelet function [4]; 0.090 mg/kg sc): 7/8
inhibition of platelet function, iso-TRAP assay, mean (min-max) (platelet function [4]; 0.110 mg/kg sc): 91.7% [76.4%-99.3%]
patients with high-grade (≥77%) inhibition of the VerifyNow iso-TRAP assay (platelet function [4]; 0.110 mg/kg sc): 7/8
time at which maximum whole blood concentrations were reached, mean ([5]; post dose, all cohorts): 20 min
maximum blood concentration (Cmax), mean±SD ([5]; 0.075 mg/kg sc): 96.7 ± 26.0 ng/mL
tmax, median [min-max] ([5]; 0.075 mg/kg sc): 15 [15-16] minutes
maximum blood concentration (Cmax), mean±SD ([5]; 0.090 mg/kg sc): 152.4 ± 114.0 ng/mL
tmax, median [min-max] ([5]; 0.090 mg/kg sc): 15 [14-45] minutes
maximum blood concentration (Cmax), mean±SD ([5]; 0.110 mg/kg sc): 129.8 ± 23.3 ng/mL
tmax, median [min-max] ([5]; 0.110 mg/kg sc): 15 [13-45] minutes
Haemoglobin (mean, SD) ([6]; 24 hours post dose, Cohort 1 (0.075 mg/kg), pre-dose 14.04 (0.95)): 13.82 (2.15) g/dL
Platelet count (mean, SD) ([6]; 24 hours post dose, Cohort 1 (0.075 mg/kg), pre-dose 226.38 (44.59)): 211.13 (36.22) 109/L
Haemoglobin (mean, SD) ([6]; 24 hours post dose, Cohort 2 (0.090 mg/kg), pre-dose 13.68 (1.17)): 13.93 (1.46) g/dL
Platelet count (mean, SD) ([6]; 24 hours post dose, Cohort 2 (0.090 mg/kg), pre-dose 294.44 (74.60)): 273.00 (71.72) 109/L
Haemoglobin (mean, SD) ([6]; 24 hours post dose, Cohort 3 (0.110 mg/kg), pre-dose 14.31 (1.31)): 13.29 (2.11) g/dL
Platelet count (mean, SD) ([6]; 24 hours post dose, Cohort 3 (0.110 mg/kg), pre-dose 283.44 (60.85)): 238.13 (46.07) 109/L
Haemoglobin (mean, SD) ([6]; 72 hours post dose /discharge, Cohort 1 (0.075 mg/kg), pre-dose 14.04 (0.95)): 14.10 (2.13) g/dL
Platelet count (mean, SD) ([6]; 72 hours post dose /discharge, Cohort 1 (0.075 mg/kg), pre-dose 226.38 (44.59)): 214.88 (49.28) 109/L
Haemoglobin (mean, SD) ([6]; 72 hours post dose /discharge, Cohort 2 (0.090 mg/kg), pre-dose 13.68 (1.17)): 13.96 (1.14) g/dL
Platelet count (mean, SD) ([6]; 72 hours post dose /discharge, Cohort 2 (0.090 mg/kg), pre-dose 294.44 (74.60)): 281.67 (79.81) 109/L
Haemoglobin (mean, SD) ([6]; 72 hours post dose /discharge, Cohort 3 (0.110 mg/kg), pre-dose 14.31 (1.31)): 13.75 (2.24) g/dL
Platelet count (mean, SD) ([6]; 72 hours post dose /discharge, Cohort 3 (0.110 mg/kg), pre-dose 283.44 (60.85)): 229.00 (47.76) 109/L
changes in blood counts, or in kidney or liver function analytes ([6]; all cohorts): no clinically meaningful changes
thrombocytopaenia ([6]; first 72 hours post dose, all patients): No thrombocytopaenia; also recorded: None of the patients included in the study developed thrombocytopaenia; also recorded: did not produce thrombocytopaenia

CCCCOC(=O)N1CCN(C(=O)[C@H](CP(=O)(O)O)NC(=O)c2cc(N3CC[C@H](OC)C3)nc(-c3ccccc3)n2)CC1 [Selatogrel, selatogrel]
effect on the VerifyNow P2Y12 assay (platelet aggregation; single sc dose prior to PCI, patients with MI): inhibited
duration of effects (platelet aggregation; single sc dose): at least eight hours

CC(=O)Oc1ccccc1C(=O)O [aspirin]
effect on the Base channel assay (platelet function [7]; [9]): not affected
effect on the iso-TRAP assay (platelet function [8]; Supplementary Appendix 2): not affected

CC(=O)Oc1cc2c(s1)CCN(C(C(=O)C1CC1)c1ccccc1F)C2 (centres unmarked) [prasugrel]
effect on the Base channel assay (platelet function [7]; doses that cause near-complete inhibition of the P2Y12 assay): do not inhibit

CCCSc1nc(N[C@@H]2C[C@H]2c2ccc(F)c(F)c2)c2nnn([C@@H]3C[C@H](OCCO)[C@@H](O)[C@H]3O)c2n1 [ticagrelor]
effect on the Base channel assay (platelet function [7]; [9]): not affected
inhibition of the iso-TRAP assay (platelet function [8]; at peak levels of ticagrelor achieved in vivo): about 20%

Reference: article PMC9464482 (EuroIntervention : journal of EuroPCR in collaboration with …, 2021)
